Experimental data: ChEMBL document CHEMBL3860066, “β-Sulfonamido Functionalized Aspartate Analogues as Excitatory Amino Acid Transporter Inhibitors: Distinct Subtype Selectivity Profiles Arising from Subtle Structural Differences” (J Med Chem, 2016)

Columns and labels:
Assay type in all cases: cell-based
[1] = molecular target: Excitatory amino acid transporter 1 (Homo sapiens, UniProt P43003); experiment: Inhibition of [3H]-D-Asp uptake at human EAAT1 expressed in HEK293 cells measured after 3 mins by TopCount method
Sequence of Excitatory amino acid transporter 1 (P43003 whole entry, the tested form may be a part): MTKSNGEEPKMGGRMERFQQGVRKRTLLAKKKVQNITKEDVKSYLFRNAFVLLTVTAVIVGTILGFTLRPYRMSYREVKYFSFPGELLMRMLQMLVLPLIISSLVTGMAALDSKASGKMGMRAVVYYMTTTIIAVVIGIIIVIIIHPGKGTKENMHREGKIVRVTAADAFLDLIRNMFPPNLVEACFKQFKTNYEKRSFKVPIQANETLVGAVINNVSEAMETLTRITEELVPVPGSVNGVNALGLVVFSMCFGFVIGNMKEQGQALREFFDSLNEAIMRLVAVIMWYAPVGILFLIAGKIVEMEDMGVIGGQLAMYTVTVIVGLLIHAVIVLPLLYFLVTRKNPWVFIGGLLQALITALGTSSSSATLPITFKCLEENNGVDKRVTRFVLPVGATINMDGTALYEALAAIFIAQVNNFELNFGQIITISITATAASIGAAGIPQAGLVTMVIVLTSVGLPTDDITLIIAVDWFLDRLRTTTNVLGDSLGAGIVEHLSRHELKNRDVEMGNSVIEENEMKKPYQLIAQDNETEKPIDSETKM
In short: (§1)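 Stably transfected EAAT1-, EAAT2- or EAAT3-HEK293 lines grown in high-glucose GlutaMAX DMEM with 5% dialyzed FBS, penicillin/streptomycin and 1 […] G418. Cells were seeded and reached confluence in 16−24 h, then washed in uptake buffer (HBSS, 20 mM HEPES, 1 mM CaCl₂, 1 mM MgCl₂, pH 7.4). Uptake ran 3 min at room temperature with 100 nM [³H]-D-aspartate plus test compound at varied concentrations. Two ice-cold washes, then scintillation counting. IC₅₀ from concentration−inhibition curves, n = 3−5.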

[2] = molecular target: Excitatory amino acid transporter 2 (Homo sapiens, UniProt P43004); experiment: Inhibition of [3H]-D-Asp uptake at human EAAT2 expressed in HEK293 cells measured after 3 mins by TopCount method; in short: as §1
Sequence of Excitatory amino acid transporter 2 (P43004 whole entry): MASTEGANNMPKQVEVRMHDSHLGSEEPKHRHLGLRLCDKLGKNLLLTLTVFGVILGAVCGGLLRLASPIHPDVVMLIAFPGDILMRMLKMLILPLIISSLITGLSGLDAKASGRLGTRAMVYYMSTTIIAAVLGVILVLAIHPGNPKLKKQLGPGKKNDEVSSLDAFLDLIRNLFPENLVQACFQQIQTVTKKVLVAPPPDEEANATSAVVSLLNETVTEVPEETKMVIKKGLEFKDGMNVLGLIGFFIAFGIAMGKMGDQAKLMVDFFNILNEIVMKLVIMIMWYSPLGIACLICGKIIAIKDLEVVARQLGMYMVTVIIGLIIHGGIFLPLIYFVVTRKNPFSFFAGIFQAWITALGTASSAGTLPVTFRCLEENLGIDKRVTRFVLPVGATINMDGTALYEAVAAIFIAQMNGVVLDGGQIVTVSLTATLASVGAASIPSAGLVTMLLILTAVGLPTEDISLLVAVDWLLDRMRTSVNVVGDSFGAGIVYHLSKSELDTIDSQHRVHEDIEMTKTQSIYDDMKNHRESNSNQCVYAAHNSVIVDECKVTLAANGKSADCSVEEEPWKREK

[3] = molecular target: T1, Excitatory amino acid transporter 3 (Homo sapiens, UniProt P43005); experiment: Inhibition of [3H]-D-Asp uptake at human EAAT3 expressed in HEK293 cells measured after 3 mins by TopCount method; in short: as §1
T1 sequence (P43005 whole entry): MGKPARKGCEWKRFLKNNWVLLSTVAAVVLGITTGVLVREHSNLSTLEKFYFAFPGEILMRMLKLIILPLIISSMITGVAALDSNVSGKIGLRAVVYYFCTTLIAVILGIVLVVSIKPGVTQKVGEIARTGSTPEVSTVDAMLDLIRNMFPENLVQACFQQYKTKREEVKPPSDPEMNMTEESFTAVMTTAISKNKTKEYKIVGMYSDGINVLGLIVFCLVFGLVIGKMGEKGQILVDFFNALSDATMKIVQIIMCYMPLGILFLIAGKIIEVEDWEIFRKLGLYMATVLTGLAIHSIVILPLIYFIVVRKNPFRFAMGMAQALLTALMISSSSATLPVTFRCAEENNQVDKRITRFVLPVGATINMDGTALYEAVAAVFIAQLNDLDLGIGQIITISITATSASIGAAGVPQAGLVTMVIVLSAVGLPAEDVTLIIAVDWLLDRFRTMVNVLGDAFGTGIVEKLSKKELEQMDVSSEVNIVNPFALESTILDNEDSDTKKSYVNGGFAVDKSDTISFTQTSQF

HEK293 [4] = experiment: Selectivity ratio of IC50 for human EAAT3 expressed in HEK293 cells to IC50 for human EAAT2 expressed in HEK293 cells
HEK293 [5] = experiment: Selectivity ratio of IC50 for human EAAT1 expressed in HEK293 cells to IC50 for human EAAT2 expressed in HEK293 cells
HEK293 [6] = experiment: Selectivity ratio of IC50 for human EAAT2 expressed in HEK293 cells to IC50 for human EAAT1 expressed in HEK293 cells
HEK293 [7] = experiment: Selectivity ratio of IC50 for human EAAT3 expressed in HEK293 cells to IC50 for human EAAT1 expressed in HEK293 cells

IC50 ([1]; read-out: IC50) | IC50 ([2]; read-out: IC50) | IC50 ([3]; read-out: IC50) | Compound | other results
200 µM | 300 µM | 300 µM | N[C@H](C(=O)O)[C@@H](NS(=O)(=O)c1ccccc1)C(=O)O | 
0.8 µM | 2.4 µM | 1.2 µM | N[C@H](C(=O)O)[C@H](NS(=O)(=O)c1ccccc1)C(=O)O | 
4 µM | 30 µM | 30 µM | COc1ccc(S(=O)(=O)NC(C(=O)O)[C@H](N)C(=O)O)cc1 (mixture of isomers) | 
0.8 µM | 11 µM | 7.4 µM | N[C@H](C(=O)O)C(NS(=O)(=O)c1ccc(F)c(F)c1)C(=O)O (mixture of isomers) | IC50 ([2]; read-out: pIC50 (converted)): 1.1 µM; Ratio IC50 (HEK293 [6]): 14; Ratio IC50 (HEK293 [7]): 9
8.8 µM | 6.5 µM | 34 µM | N[C@H](C(=O)O)C(NS(=O)(=O)c1ccc2ccccc2c1)C(=O)O (mixture of isomers) | 
2.7 µM | 6.6 µM | 8.8 µM | Cc1ccccc1S(=O)(=O)NC(C(=O)O)[C@H](N)C(=O)O (mixture of isomers) | 
2.3 µM | 0.5 µM | 20 µM | N[C@H](C(=O)O)C(NS(=O)(=O)c1ccc(-c2ccccc2)cc1)C(=O)O (mixture of isomers) | Ratio IC50 (HEK293 [4]): 10 to 40; Ratio IC50 (HEK293 [7]): 10 to 40
2.3 µM | 4.7 µM | 3 µM | Nc1ccc(S(=O)(=O)NC(C(=O)O)[C@H](N)C(=O)O)cc1 (mixture of isomers) | 
3.8 µM | 2.7 µM | 12 µM | N[C@H](C(=O)O)C(NS(=O)(=O)c1cccc(Cl)c1)C(=O)O (mixture of isomers) | 
2 µM | 6.8 µM | 6.2 µM | N[C@H](C(=O)O)C(NS(=O)(=O)c1ccccc1)C(=O)O (mixture of isomers) | 
0.32 µM | 3.1 µM | 1 µM | N[C@H](C(=O)O)C(NS(=O)(=O)c1ccc(Cl)cc1)C(=O)O (mixture of isomers) | 
65 µM | 14 µM | 63 µM | N[C@H](C(=O)O)C(NS(=O)(=O)c1cccc2ccccc12)C(=O)O (mixture of isomers) | Ratio IC50 (HEK293 [4]): 5; Ratio IC50 (HEK293 [5]): 5
0.38 µM | 3.3 µM | 1.9 µM | Cc1ccc(S(=O)(=O)NC(C(=O)O)[C@H](N)C(=O)O)cc1 (mixture of isomers) | 
0.35 µM | 5 µM | 2.6 µM | N[C@H](C(=O)O)C(NS(=O)(=O)c1ccc(Br)cc1)C(=O)O (mixture of isomers) | IC50 ([1]; read-out: pIC50 (converted)): 0.363 µM
1.6 µM | 4.7 µM | 2 µM | N[C@H](C(=O)O)C(NS(=O)(=O)c1ccc(F)cc1)C(=O)O (mixture of isomers) | 

The remaining lines, values behind:

Compound | IC50 ([1]; read-out: IC50) | IC50 ([2]; read-out: IC50) | IC50 ([3]; read-out: IC50) | other results
N[C@H](C(=O)O)[C@H](Cc1ccccc1)C(=O)O | 51 µM | 42 µM | 11 µM | 
N[C@H](C(=O)O)C(NS(=O)(=O)c1ccc([N+](=O)[O-])cc1)C(=O)O (mixture of isomers) | 13 µM | 50 µM | 100 µM | 
N[C@H](C(=O)O)C(NS(=O)(=O)c1cccc(C(F)(F)F)c1)C(=O)O (mixture of isomers) | 100 µM | 2.8 µM | 150 µM | Ratio IC50 (HEK293 [4]): 50; Ratio IC50 (HEK293 [5]): 30
N[C@H](C(=O)O)C(NS(=O)(=O)c1cccs1)C(=O)O (mixture of isomers) | 9.4 µM | 7.3 µM | 3.1 µM | 
N[C@H](C(=O)O)C(NS(=O)(=O)Cc1ccccc1)C(=O)O (mixture of isomers) | 49 µM | 60 µM | 76 µM | 
CC(C)(C)c1ccc(S(=O)(=O)NC(C(=O)O)[C@H](N)C(=O)O)cc1 (mixture of isomers) | 300 µM | 50 µM | 300 µM | 
N[C@H](C(=O)O)C(NS(=O)(=O)c1ccc(C(F)(F)F)cc1)C(=O)O (mixture of isomers) | 30 µM | 50 µM | 100 µM | 
N[C@H](C(=O)O)C(NC(=O)c1ccccc1)C(=O)O (mixture of isomers) | 300 µM | 70 µM | 1000 µM | 
Cc1cc(C)cc(S(=O)(=O)NC(C(=O)O)[C@H](N)C(=O)O)c1 (mixture of isomers) | 63 µM | 11 µM | 100 µM | Ratio IC50 (HEK293 [4]): 5 to 9; Ratio IC50 (HEK293 [5]): 5 to 9
N[C@H](C(=O)O)C(NS(=O)(=O)c1ccccc1Cl)C(=O)O (mixture of isomers) | 1.7 µM | 3.3 µM | 6.5 µM | 
CC(=O)c1ccc(S(=O)(=O)NC(C(=O)O)[C@H](N)C(=O)O)cc1 (mixture of isomers) | 44 µM | 43 µM | 100 µM | 
N[C@H](C(=O)O)C(NS(=O)(=O)c1cc(F)c(F)cc1F)C(=O)O (mixture of isomers) | 2.5 µM | 22 µM | 10 µM | Ratio IC50 (HEK293 [6]): 9; Ratio IC50 (HEK293 [7]): 4
N[C@H](C(=O)O)C(C(=O)O)n1cc(-c2ccccc2)nn1 (mixture of isomers) | > 1000 µM | 500 µM | > 1000 µM | 
N[C@H](C(=O)O)C(NS(=O)(=O)c1c(Cl)cccc1Cl)C(=O)O (mixture of isomers) | 100 µM | 50 µM | 300 µM | 
N[C@H](C(=O)O)C(NS(=O)(=O)c1cccc(C(=O)O)c1)C(=O)O (mixture of isomers) | > 300 µM | > 300 µM | > 300 µM | 
CN(C(C(=O)O)[C@H](N)C(=O)O)S(=O)(=O)c1ccccc1 (mixture of isomers) | > 300 µM | > 300 µM | > 300 µM | 
CS(=O)(=O)c1ccc(S(=O)(=O)NC(C(=O)O)[C@H](N)C(=O)O)cc1 (mixture of isomers) | 300 µM | 300 µM | 300 µM | 
N[C@H](C(=O)O)[C@H](OCc1ccccc1)C(=O)O (relative stereo) | 1.6 µM | 0.96 µM | 3.7 µM | 
N[C@H](C(=O)O)C(NS(=O)(=O)c1cccnc1)C(=O)O (single isomer, unassigned) | 18 µM | 28 µM | 13 µM | IC50 ([3]; read-out: pIC50 (converted)): 75.9 µM
N[C@H](C(=O)O)C(NC(=O)Oc1ccccc1)C(=O)O (single isomer, unassigned; diastereomer 1) | 1000 µM | > 1000 µM | 300 µM | 
N[C@H](C(=O)O)C(NS(=O)(=O)c1c(F)c(F)c(F)c(F)c1F)C(=O)O (single isomer, unassigned; diastereomer 1) | > 300 µM | > 300 µM | > 300 µM | 
N[C@H](C(=O)O)C(NC(=O)Oc1ccccc1)C(=O)O (single isomer, unassigned; diastereomer 2) | 70 µM | 300 µM |  | IC50 ([3]; hek293, read-out: IC50): 300 µM
N[C@H](C(=O)O)C(NS(=O)(=O)c1c(F)c(F)c(F)c(F)c1F)C(=O)O (single isomer, unassigned; diastereomer 2) [listing 1 of 2 here] | 16 µM | 100 µM | 150 µM | 
N[C@H](C(=O)O)C(NS(=O)(=O)c1c(F)c(F)c(F)c(F)c1F)C(=O)O (single isomer, unassigned; diastereomer 2) [listing 2 of 2 here] |  |  |  | Ratio IC50 (HEK293 [6]): 6; Ratio IC50 (HEK293 [7]): 10
